PAX8 reporter: inhibitors of PAX8 transcriptional activity in RMG-I cells. hit rate 1.2% among 360,000. inhibition, % at 12.6 µM. RMG-I TPO-luciferase reporter, SteadyGlo, 24 h;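 active = mean replicate inhibition at least 60% with every replicate also reaching 60%; inconclusive = only one of the two criteria is met; inactive = mean below 60% and not all replicates reaching 60%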;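 also: luciferase light reporting Pax8 driven TPO promoter activity; plate controls were median of neutral control wells for no effect and mitoxantrone controls for full effect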
Shn3 3UTR inh: Schnurri-3 reporter inhibition in Clone20 osteoblasts; Clone20 osteoblast Shn3 3'UTR firefly luciferase, 24 h; inhibition, % at 12.5 µM; hit rate 0.52% among 360,000;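 active = mean inhibition of at least 75% with every replicate also reaching 75%; inconclusive = mean inhibition at least 75% but some replicate below; inactive = mean inhibition below 75%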;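 also: 0% = median of neutral control wells and 100% = pilot-screen positive control compound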
EWS-Fli block: inhibitors of EWS/Fli oncoprotein transcriptional activity; A673 NR0B1-luciferase reporter, viability-normalised; hit rate 0.67% among 350,000; inhibition, % at 12.6 µM;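 active = mean inhibition of at least 50% after viability correction, with every replicate also passing that limit; inconclusive = mean reaches 50% but only one of two replicates passes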;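 also: firefly luciferase signal divided by Alamar Blue viability fluorescence both relative to DMSO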
aSyn 5UTR inh: MLPCN primary screen, SNCA 5' untranslated region. inhibition, % (tested at 7.5 µM). hit rate 0.82% among 300,000. alpha-synuclein 5'UTR reporter, inhibitor activity; in the data active = inhibition above about 60%; inconclusive = no clear call, values can overlap the other calls;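 also: H4 neuroglioblastoma cells stably carrying SNCA 5'UTR luciferase fusion; 0% = DMSO wells and 100% = positive control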
LMP1 NFkB inh: inhibitors of Epstein-Barr LMP1-induced NF-kappaB reporter; LMP1-induced NF-kappaB luciferase reporter cells, luminescence; inhibition, % at 12.5 µM; hit rate 0.69% among 350,000; in the data active = inhibition above about 41%; inconclusive = no clear call, values can overlap the other calls;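 also: 0% = neutral control wells and 100% = reference inhibitor control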
FN deposition inh: fibronectin deposition inhibition | AID 743247 | inhibition, % at 12.6 µM | hit rate 0.086% among 350,000 | AH1F fibroblasts, Alexa488-fibronectin deposition fluorescence, overnight;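 active = mean inhibition across replicates of 30% or more, regardless of how many single replicates reach that level; inconclusive = mean under 30% yet at least half of replicates reach 30%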;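 also: positive control wells lacked labelled fibronectin entirely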
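Schedule: 1 h cell adhesion before compound, then overnight fibronectin incubation; test system: AH1F fibroblast monolayer depositing Alexa488-labelled fibronectin into matrix; quantity: 10000 AH1F cells per well; probe or stimulus: fluorescent fibronectin at 24 nM final; signal: fluorescence, ex 485 nm, em 525 nm; evaluation: percent inhibition as loss of matrix-bound fibronectin fluorescence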
Numbers without * were called inactive; ? = inconclusive; nt = not tested or not shown. An excerpt weighted towards active compounds, which were near 2.1% of everything screened.

SMILES	PAX8 reporter	Shn3 3UTR inh	EWS-Fli block	aSyn 5UTR inh	LMP1 NFkB inh	FN deposition inh
C[C@H]1CN([C@@H](C)CO)S(=O)(=O)c2ccc(C#Cc3ccccc3F)cc2O[C@@H]1CN(C)C	nt	nt	1	nt	nt	3
COc1ccc(S(=O)(=O)Nc2ccc3c(c2)C(=O)N([C@@H](C)CO)C[C@@H](C)[C@@H](CN(C)C(=O)CCC(F)(F)F)OCCCC[C@H](C)O3)cc1	12	nt	-8	nt	nt	nt
O=C(NCCc1ccccc1)c1ccc2c(c1)OCO2	54	22	73*	91*	49*	2
C[C@@H]1CN([C@@H](C)CO)C(=O)c2cc(NC(=O)C3CCCCC3)ccc2O[C@H]1CN(C)Cc1ccc(-c2ccccc2)cc1	nt	nt	8	nt	nt	30*
O=C(c1ccccn1)N1CC2(C1)[C@H](c1ccccc1)[C@@H](CO)N2C(=O)C1CC1	-1	nt	11	nt	nt	-7
CN(C)C/C=C/C(O)(c1ccccc1)c1ccccc1	1	-2	0	-37	-1	-4
COc1ccc(-n2nnnc2SCC(=O)NC2CCS(=O)(=O)C2)cc1 (stereo unspecified)	2	-8	4	nt	1	-2
C[C@@H](NC(=O)C[C@H]1CC[C@H](NC(=O)c2cccnc2)[C@H](CO)O1)c1ccccc1	11	nt	2	nt	nt	4
CCN1/C(=C/c2cccc[n+]2C)Sc2ccc(OC)cc21	71*	73	38	54	8	-6
COCC(=O)Nc1ccc2c(c1)C(=O)N(C)C[C@H](OC)[C@@H](C)CN(Cc1cncnc1)[C@@H](C)CO2	nt	nt	4	nt	nt	0
Cc1nc(Sc2nnnn2C)c2c3c(sc2n1)CCC3	nt	25	nt	nt	48*	nt
Cc1ccc2c(c1)[C@H]1[C@H](CO2)[C@H](c2ccccc2)[C@]2(C)C(=O)Nc3ccc(F)cc3C(=O)N12	41	27	56*	nt	10	17
CO[C@@H]1CN(C)C(=O)c2cc(NC(=O)NC3CCCCC3)ccc2OC[C@H](C)N(C)C[C@@H]1C	5	nt	6	nt	nt	6
COc1ccc(C2CC(c3ccc(Br)cc3)=NN2C(=S)Nc2ccccc2)cc1 (stereo unspecified)	123*	2	-58	-78	-10	-3
O=C(COC(=O)CCN1C(=O)/C(=C\C=C\c2ccccc2)SC1=S)Nc1cc(F)ccc1F	1	39	34	64*	18	0
O=C(c1ccc(F)cc1)N1CC(=O)N2[C@H](CO)[C@@H](c3ccc(/C=C/c4ccccc4)cc3)[C@@H]2C1	69*	nt	-5	nt	nt	nt
C[C@@H]1CN([C@H](C)CO)C(=O)c2cccc(NC(=O)C3CCOCC3)c2O[C@H]1CN(C)Cc1ccc2c(c1)OCO2	7	nt	-5	nt	nt	-4
Cc1ccccc1/C(=N\S(=O)(=O)c1ccc(Br)cc1)Nc1ccccc1	-1	-23	14	nt	2	4
CN(N=Nc1nc[nH]c1C(N)=O)C1CCCCC1	100*	13	-11	nt	nt	0
C=CC[C@H](CC(=O)N(CCO)Cc1ccccc1)C(=O)N[C@@H](COC(=O)[C@@H](CC=C)Cc1ccc(F)cc1)Cc1c[nH]c2ccccc12	69*	-12	0	nt	-2	-14
COc1cc(C(CCN2CCCCC2)c2c(OC)cc(OC)c3c(-c4ccccc4)cc(=O)oc23)cc(OC)c1OC (stereo unspecified)	31	7	7	0	-17	30*
Cc1cc(C(=O)N2CCN(c3ccc(C(F)(F)F)cn3)CC2)c(C)o1	11	18	3	7	13	-2
COc1ccc(NC(=O)N(C)C[C@H]2Oc3ccc(NS(C)(=O)=O)cc3CC(=O)N([C@H](C)CO)C[C@H]2C)cc1	-52	nt	1	nt	nt	-3
CCCCN1CC(COCc2ccccc2)Oc2cccc(Oc3ccccc3)c2S1(=O)=O (stereo unspecified)	37	25	11	nt	-9	4
CCOc1ccc(CCN2C(=S)N([C@@H](CC(C)C)CN3CCCC3CN3C(=S)NC[C@@H]3Cc3ccc(O)cc3)C[C@@H]2Cc2ccc(O)cc2)cc1 (stereo partly specified)	54	86*	17	nt	9	-1
SMILES	PAX8 reporter	Shn3 3UTR inh	EWS-Fli block	aSyn 5UTR inh	LMP1 NFkB inh	FN deposition inh
CCCOc1ccc(C(=O)NNC(=S)NC(=O)c2cccs2)cc1	21	47	nt	54	25	4
CC(=O)Nc1nc2ccccc2n1CCOc1ccccc1Cl	-17	8	nt	73*	6	4
Clc1ccc(-n2ncc3c(N4CCCCCC4)ncnc32)cc1	-7	66	80*	78*	41*	5
NNC(=O)c1cn2ccccc2n1	nt	1	nt	-30	-1	nt
O=C(COC(=O)c1ccc(S(=O)(=O)NCc2ccco2)cc1)Nc1ccccc1	-3	-9	-4	nt	-8	-2
CCCCN(C(C)=O)c1ccc2c(c1)C1CC2CCN1C(=O)OCc1ccccc1 (stereo unspecified)	29	90*	5	nt	6	11
O=C(O)CCN1C(=O)C2C3c4ccccc4C(c4ccccc43)C2C1=O (stereo unspecified)	-5	-1	-3	-17	50*	-2
Cc1ccc(N(Cc2cc3ccccc3[nH]c2=O)C(=O)c2ccco2)c(C)c1	nt	10	nt	11	40*	nt
Cc1noc(C)c1S(=O)(=O)Nc1ccc2c(c1)C(=O)N([C@@H](C)CO)C[C@@H](C)[C@@H](CN(C)Cc1ccncc1)OCCCC[C@H](C)O2	8	nt	6	nt	nt	nt
CCOc1ccc(-n2c(-c3ccc(OC)cc3)c[n+]3c2CCCCC3)cc1	99*	85*	36	20	22	nt
Cc1ccc(S(=O)(=O)Nc2cccc(-c3ccc4nncn4n3)c2)cc1	27	6	57*	17	-8	19
O=C(Nc1cccc(F)c1)N1CCCCN2[C@@H](CO)[C@@H](c3ccc(-c4ccccc4F)cc3)[C@@H]2C1	114*	nt	43	nt	nt	nt
CCCCCCc1cc2cc(C(=O)Nc3ccc(OC)cc3)c(=O)oc2cc1O	2	18	9	10	29	0
C[C@@H]1CN([C@@H](C)CO)C(=O)c2cc(C3=CCCCC3)cnc2O[C@@H]1CN(C)C(=O)c1ccccc1	nt	nt	-4	nt	nt	-5
Cc1cc(C(=O)Nc2ccc3c(c2)C(=O)N(C)[C@@H]2CC[C@@H](CC(=O)N[C@H](C)c4ccccc4)O[C@H]2CO3)no1	0	nt	4	nt	nt	-13
c1ccc(CSc2nnc(Cc3ccccc3)o2)cc1	-84	-26	-54	-71	-23	nt
COc1ccc(C(NC(=O)c2cc(OC)ccc2OC)c2ccccc2)cc1 (stereo unspecified)	14	16	29	12	-3	3
C[C@H](CO)N1C[C@H](C)[C@H](CN(C)C(=O)Nc2ccc(F)cc2)Oc2ncc(C3=CCCC3)cc2C1=O	nt	nt	4	nt	nt	-2
COc1cc(-c2c(CCO)sc3ccccc23)cc(OC)c1OC	17	nt	56*	nt	nt	nt
O=C(Nc1cccc2ccccc12)c1nn(C23CC4CC(CC(C4)C2)C3)cc1[N+](=O)[O-]	nt	6	-2	29	10	nt
COC1=C(c2ccccc2)C(=O)c2ccccc2C1=O	11	-33	nt	-31	2	3
